Experimental data as given in ChEMBL document CHEMBL4396879, “Conjugation of Short Peptides to Dibenzodiazepinone-Type Muscarinic Acetylcholine Receptor Ligands Determines M2R Selectivity” (J Med Chem, 2019).

Assays:
[1] = Stability of the compound in human plasma used as 1:2 ratio of plasma to pH 7.4 PBS assessed as intact compound at 100 uM incubated for 24 hr […]; format: ADME, cell-free; conditions: plasma diluted with PBS (1:2), read-out: Stability
[2] = molecular target: T1, Muscarinic acetylcholine receptor M3 (Homo sapiens, UniProt P20309); test: Displacement of [3H]-NMS from human muscarinic M3 receptor expressed in CHO-K9 cells after 3 hrs by microbeta2 scintillation counting method; format: cell-based
T1 sequence (P20309 whole entry): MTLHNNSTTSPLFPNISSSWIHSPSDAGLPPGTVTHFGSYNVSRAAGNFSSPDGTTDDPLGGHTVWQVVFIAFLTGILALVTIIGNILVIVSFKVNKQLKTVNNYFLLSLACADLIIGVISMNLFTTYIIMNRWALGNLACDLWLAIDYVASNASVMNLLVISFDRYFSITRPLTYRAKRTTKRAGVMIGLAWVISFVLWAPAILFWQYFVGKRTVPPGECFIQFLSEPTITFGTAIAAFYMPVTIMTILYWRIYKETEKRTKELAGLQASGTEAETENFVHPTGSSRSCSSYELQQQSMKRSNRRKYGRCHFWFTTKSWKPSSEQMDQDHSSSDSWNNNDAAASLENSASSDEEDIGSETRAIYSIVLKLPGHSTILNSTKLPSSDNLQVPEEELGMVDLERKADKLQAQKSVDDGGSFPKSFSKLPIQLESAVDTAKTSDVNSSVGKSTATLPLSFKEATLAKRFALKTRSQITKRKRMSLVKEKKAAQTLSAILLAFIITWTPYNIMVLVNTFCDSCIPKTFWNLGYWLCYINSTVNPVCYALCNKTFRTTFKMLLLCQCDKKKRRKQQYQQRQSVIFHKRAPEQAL
In short: (§1)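 [3H]NMS competition binding on intact CHO-hMxR cells in L15 medium with 1% BSA, 3 h at 22 ± 1 °C with gentle shaking. [3H]NMS was 0.2 nM (M1, M2, M3), 0.1 nM (M4) or 0.3 nM (M5). […] Cells were lysed in urea/acetic acid/Triton and counted by liquid scintillation. Ki from Cheng-Prusoff. Triplicates, ≥3 experiments.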

[3] = molecular target: T2, Muscarinic acetylcholine receptors; M2 & M3 (Homo sapiens) (UniProt P20309+P08172); test: Selectivity ratio of Ki for human muscarinic M3 receptor expressed in CHO-K9 cells to Ki for human muscarinic M2 receptor expressed in CHO-K9 cells; format: cell-based
T2 sequence (P20309 whole entry, looked up, one chain of several): as the sequence (P20309 whole entry) above
In short: (§2)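 Ratio of mean Ki values. Each Ki came from an individual [3H]NMS competition experiment at the given CHO-hMxR subtype, converting IC50 to Ki by Cheng-Prusoff before averaging.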

[4] = Stability of the compound in human plasma used as 1:2 ratio of plasma to pH 7.4 PBS assessed as intact compound at 100 uM incubated for 6 hr […]; format: ADME, cell-free; conditions: plasma diluted with PBS (1:2), read-out: Stability
[5] = molecular target: T3, Muscarinic acetylcholine receptor M2 (Homo sapiens, UniProt P08172); test: Displacement of [3H]-NMS from human muscarinic M2 receptor expressed in CHO-K9 cells after 3 hrs by microbeta2 scintillation counting method; format: cell-based; in short: as §1
T3 sequence (P08172 whole entry): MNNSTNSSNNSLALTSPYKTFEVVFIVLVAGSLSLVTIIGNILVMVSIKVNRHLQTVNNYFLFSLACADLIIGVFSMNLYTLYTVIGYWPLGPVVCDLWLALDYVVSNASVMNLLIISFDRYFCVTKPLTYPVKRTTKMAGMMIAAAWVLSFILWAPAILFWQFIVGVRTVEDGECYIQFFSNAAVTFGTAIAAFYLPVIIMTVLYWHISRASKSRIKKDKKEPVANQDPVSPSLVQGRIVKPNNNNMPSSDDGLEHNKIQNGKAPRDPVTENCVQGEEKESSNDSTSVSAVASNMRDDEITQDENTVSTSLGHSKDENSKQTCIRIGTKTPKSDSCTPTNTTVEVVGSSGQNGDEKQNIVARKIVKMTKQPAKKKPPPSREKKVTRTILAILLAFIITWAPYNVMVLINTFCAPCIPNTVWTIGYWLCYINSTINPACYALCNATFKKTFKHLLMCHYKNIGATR

[6] = molecular target: T4, Muscarinic acetylcholine receptor M1 (Homo sapiens, UniProt P11229); test: Displacement of [3H]-NMS from human muscarinic M1 receptor expressed in CHO-K9 cells after 3 hrs by microbeta2 scintillation counting method; format: cell-based; in short: as §1
T4 sequence (P11229 whole entry): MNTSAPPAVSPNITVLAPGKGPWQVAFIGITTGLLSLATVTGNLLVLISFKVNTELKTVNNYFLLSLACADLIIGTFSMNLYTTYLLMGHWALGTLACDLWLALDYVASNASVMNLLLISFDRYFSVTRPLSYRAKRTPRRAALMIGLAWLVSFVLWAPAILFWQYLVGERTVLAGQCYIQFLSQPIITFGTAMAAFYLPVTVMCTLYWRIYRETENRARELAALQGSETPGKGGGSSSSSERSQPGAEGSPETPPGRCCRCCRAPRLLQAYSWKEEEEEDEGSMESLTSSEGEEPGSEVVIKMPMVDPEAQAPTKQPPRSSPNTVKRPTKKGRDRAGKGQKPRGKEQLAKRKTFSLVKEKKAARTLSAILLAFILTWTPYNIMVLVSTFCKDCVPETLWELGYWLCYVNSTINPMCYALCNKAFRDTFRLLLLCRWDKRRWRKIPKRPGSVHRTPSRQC

[7] = Stability of the compound in human plasma used as 1:2 ratio of plasma to pH 7.4 PBS assessed as intact compound at 100 uM incubated for 48 hr by LC-MS analysis; format: ADME, cell-free; conditions: plasma diluted with PBS (1:2), read-out: Stability
In short: (§3)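 Compound added at 100 μM (from 5 mM stock in acetonitrile/0.04% TFA 3:7) to heparinized human plasma/PBS pH 7.4 (1:2 v/v) with 10 μM 1-methyl-D-tryptophan as internal standard. Incubated shaking at 37 °C in triplicate. Aliquots were EtOH/acetonitrile-precipitated and analysed by RP-HPLC at 220 nm, with recovery correction against four-point calibrations.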

[8] = molecular target: T5, Muscarinic acetylcholine receptor M2 and M5 (Homo sapiens) (UniProt P08172+P08912); test: Selectivity ratio of Ki for human muscarinic M5 receptor expressed in CHO-K9 cells to Ki for human muscarinic M2 receptor expressed in CHO-K9 cells; format: cell-based; in short: as §2
[9] = molecular target: T6, Muscarinic acetylcholine receptor M5 (Homo sapiens, UniProt P08912); test: Displacement of [3H]-NMS from human muscarinic M5 receptor expressed in CHO-K9 cells after 3 hrs by microbeta2 scintillation counting method; format: cell-based; in short: as §1
T6 sequence (P08912 whole entry): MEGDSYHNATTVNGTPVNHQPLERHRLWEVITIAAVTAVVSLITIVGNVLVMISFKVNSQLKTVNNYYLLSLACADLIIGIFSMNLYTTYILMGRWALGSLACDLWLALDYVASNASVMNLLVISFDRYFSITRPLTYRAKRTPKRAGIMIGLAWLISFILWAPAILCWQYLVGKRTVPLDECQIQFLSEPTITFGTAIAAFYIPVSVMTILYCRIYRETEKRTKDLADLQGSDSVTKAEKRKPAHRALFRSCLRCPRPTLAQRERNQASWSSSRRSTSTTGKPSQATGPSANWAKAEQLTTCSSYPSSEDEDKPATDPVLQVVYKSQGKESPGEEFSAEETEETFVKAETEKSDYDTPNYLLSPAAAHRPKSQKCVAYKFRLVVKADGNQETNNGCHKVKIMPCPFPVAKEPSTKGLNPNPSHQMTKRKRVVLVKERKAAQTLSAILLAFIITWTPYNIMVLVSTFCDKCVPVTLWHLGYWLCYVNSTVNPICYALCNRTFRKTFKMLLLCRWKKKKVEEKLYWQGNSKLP

[10] = molecular target: Muscarinic acetylcholine receptors; M1 & M2 (Homo sapiens) (UniProt P11229+P08172); test: Selectivity ratio of Ki for human muscarinic M1 receptor expressed in CHO-K9 cells to Ki for human muscarinic M2 receptor expressed in CHO-K9 cells; format: cell-based; in short: as §2
[11] = molecular target: T7, Muscarinic acetylcholine receptor M4 (Homo sapiens, UniProt P08173); test: Displacement of [3H]-NMS from human muscarinic M4 receptor expressed in CHO-K9 cells after 3 hrs by microbeta2 scintillation counting method; format: cell-based; in short: as §1
T7 sequence (P08173 whole entry): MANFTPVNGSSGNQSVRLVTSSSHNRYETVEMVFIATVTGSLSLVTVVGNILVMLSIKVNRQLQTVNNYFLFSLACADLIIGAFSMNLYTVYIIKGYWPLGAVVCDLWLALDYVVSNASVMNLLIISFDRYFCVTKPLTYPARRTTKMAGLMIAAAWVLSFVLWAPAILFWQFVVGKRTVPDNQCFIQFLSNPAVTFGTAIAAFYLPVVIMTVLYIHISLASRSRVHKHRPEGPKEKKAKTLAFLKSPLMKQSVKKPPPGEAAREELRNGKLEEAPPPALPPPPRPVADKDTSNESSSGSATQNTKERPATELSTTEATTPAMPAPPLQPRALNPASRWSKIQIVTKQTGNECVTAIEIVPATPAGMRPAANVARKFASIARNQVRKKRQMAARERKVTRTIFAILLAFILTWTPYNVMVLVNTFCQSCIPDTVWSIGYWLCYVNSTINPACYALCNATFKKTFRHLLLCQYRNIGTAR

[12] = molecular target: Muscarinic acetylcholine receptor M2 and M4 (Homo sapiens) (UniProt P08173+P08172); test: Selectivity ratio of Ki for human muscarinic M4 receptor expressed in CHO-K9 cells to Ki for human muscarinic M2 receptor expressed in CHO-K9 cells; format: cell-based; in short: as §2
[13] = Stability of the compound in human plasma:PBS of pH 7.4 (1:2) assessed as intact compound at 100 uM incubated for 1 hr by LC-MS analysis; format: ADME, cell-free; conditions: plasma diluted with PBS (1:2), read-out: Stability; in short: as §3
[14] = molecular target: T7, Muscarinic acetylcholine receptor M4; test: Binding affinity to muscarinic M4 receptor (unknown origin) expressed in CHO cells; format: cell-based; in short: as §1
[15] = molecular target: T6, Muscarinic acetylcholine receptor M5; test: Binding affinity to muscarinic M5 receptor (unknown origin) expressed in CHO cells; format: cell-based; in short: as §1
[16] = molecular target: T1, Muscarinic acetylcholine receptor M3; test: Binding affinity to muscarinic M3 receptor (unknown origin) expressed in CHO cells; format: cell-based; in short: as §1
[17] = molecular target: T4, Muscarinic acetylcholine receptor M1; test: Binding affinity to muscarinic M1 receptor (unknown origin) expressed in CHO cells; format: cell-based; in short: as §1
[18] = molecular target: T8, Muscarinic acetylcholine receptor M2 (Homo sapiens) (UniProt P08172); test: Antagonist activity at human muscarinic M2 receptor expressed in HEK293 cells co-expressing HA-Galphaq/i5 assessed as inhibition of carbachol-induced IP1 accumulation pre-incubated for 30 mins followed by carbachol addition and measured after 1 hr by HTRF assay; format: functional, cell-based
T8 sequence (whole entry): T3 sequence (P08172 whole entry)
In short: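 HEK-293 cells transiently cotransfected (receptor plus HA-tagged Gαqi5), detached after 1 day and seeded at 10,000 cells/well for 24 h at 37 °C. Duplicates.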

[19] = molecular target: T5, Muscarinic acetylcholine receptor M2 and M5 (Homo sapiens); test: Selectivity ratio of Ki for human muscarinic M5 receptor expressed in stable CHO-K1 cells to Ki for human muscarinic M2 receptor expressed in stable CHO-K1 cells; format: cell-based
[20] = molecular target: T2, Muscarinic acetylcholine receptors; M2 & M3 (Homo sapiens); test: Selectivity ratio of Ki for human muscarinic M3 receptor expressed in stable CHO-K1 cells to Ki for human muscarinic M2 receptor expressed in stable CHO-K1 cells; format: cell-based

SMILES | remaining at 24 h, 100 µM [1] [%] | Ki [2] [nM] | Ratio Ki [3] | remaining at 6 h, 100 µM [4] [%] | Ki [5] [nM] | Ki [6] [nM] | remaining at 48 h, 100 µM [7] [%] | Ratio Ki [8] | Ki [9] [nM] | Ratio Ki [10] | Ki [11] [nM] | Ratio Ki [12] | remaining at 1 h, 100 µM [13] [%] | Ki [14] [nM] | Ki [15] [nM] | Ki [16] [nM] | Ki [17] [nM] | inhibition [18] | Ratio Ki [19] | Ratio Ki [20]
CC(=O)N[C@@H](CCCNC(=N)N)C(=O)N[C@@H](CCCCN)C(=O)NCC(=O)NCCCCC1CCN(CC(=O)N2c3ccccc3NC(=O)c3ccccc32)CC1 | > 99 | 776 | 620 | > 99 | 1.48 | 22.9 | 83 | 260 | 363 | 15 | 17.4 | 11 | > 99 | – | – | – | – | – | – | –
CCN(CC)CCCCC1CCN(CC(=O)N2c3ccccc3C(=O)Nc3cccnc32)CC1 | – | – | – | – | – | – | – | – | – | – | – | – | – | 7.94 | 1260 | 100 | 50.1 | – | – | –
CN1[C@@H]2CC[C@H]1C[C@@H](OC(=O)C(CO)c1ccccc1)C2 (some centres undefined) | – | – | – | – | – | – | – | – | – | – | – | – | – | – | – | – | – | Dose-dependent effect | – | –
CCCN(CCC)CC1CCCCN1CCNC(=O)N1c2ccccc2C(=O)Nc2cccnc21 (centres undefined) | – | – | – | – | – | – | – | – | – | – | – | – | – | – | – | – | – | – | 89 | 11
CC(=O)N[C@@H](CCC(N)=O)C(=O)N[C@@H](CC(C)C)C(=O)NCCN1CCN(CCCCC2CCN(CC(=O)N3c4ccccc4NC(=O)c4ccccc43)CC2)CC1 | – | 61.7 | 270 | – | 0.24 | 2.4 | – | 1300 | 295 | 9.6 | 1.2 | 5.4 | – | – | – | – | – | – | – | –
CC(=O)N[C@@H](CCCCN)C(=O)N[C@@H](Cc1ccc(O)cc1)C(=O)NCCN1CCN(CCCCC2CCN(CC(=O)N3c4ccccc4NC(=O)c4ccccc43)CC2)CC1 | – | 27.5 | 260 | – | 0.0794 | 1.41 | – | 780 | 70.8 | 14 | 1.12 | 12 | – | – | – | – | – | – | – | –
CC(=O)N[C@@H](Cc1c[nH]c2ccccc12)C(=O)N[C@@H](C)C(=O)N[C@@H](Cc1ccc(O)cc1)C(=O)NCCN1CCN(CCCCC2CCN(CC(=O)N3c4ccccc4NC(=O)c4ccccc43)CC2)CC1 | – | 35.5 | 410 | – | 0.0794 | 2.29 | – | 390 | 30.9 | 27 | 1.62 | 19 | – | – | – | – | – | – | – | –
CC(=O)N[C@@H](CCC(N)=O)C(=O)N[C@@H](C)C(=O)N[C@@H](CC(C)C)C(=O)NCCCCC1CCN(CC(=O)N2c3ccccc3NC(=O)c3ccccc32)CC1 | – | > 10000 | > 36 | – | 240 | 537 | – | 4.4 | 1200 | 2.2 | 417 | 1.7 | – | – | – | – | – | – | – | –
CC(=O)N[C@@H](CCCCN)C(=O)N[C@@H](CCCNC(=N)N)C(=O)NCCN1CCN(CCCCC2CCN(CC(=O)N3c4ccccc4NC(=O)c4ccccc43)CC2)CC1 | – | 49 | 800 | – | 0.0631 | 1.23 | – | 1900 | 112 | 20 | 2.04 | 37 | – | – | – | – | – | – | – | –
CC(=O)N[C@@H](CCCCN)C(=O)N[C@@H](CCCNC(=N)N)C(=O)NCC(=O)NCCCCC1CCN(CC(=O)N2c3ccccc3NC(=O)c3ccccc32)CC1 | – | 646 | 180 | – | 4.17 | 32.4 | – | 49 | 200 | 8.2 | 27.5 | 6.9 | – | – | – | – | – | – | – | –
